This note sets out measurements from ChEMBL document CHEMBL1132637, “Design and synthesis of potent, selective, and orally bioavailable tetrasubstituted imidazole inhibitors of p38 mitogen-activated protein kinase” (J Med Chem, 1999).

Data set [1] deals with T1, Mitogen-activated protein kinase 9 (Homo sapiens, UniProt P45984). Put plainly: Inhibition of c-Jun N-terminal kinase 2-alpha 1.
Target sequence in this assay (P45984 whole entry): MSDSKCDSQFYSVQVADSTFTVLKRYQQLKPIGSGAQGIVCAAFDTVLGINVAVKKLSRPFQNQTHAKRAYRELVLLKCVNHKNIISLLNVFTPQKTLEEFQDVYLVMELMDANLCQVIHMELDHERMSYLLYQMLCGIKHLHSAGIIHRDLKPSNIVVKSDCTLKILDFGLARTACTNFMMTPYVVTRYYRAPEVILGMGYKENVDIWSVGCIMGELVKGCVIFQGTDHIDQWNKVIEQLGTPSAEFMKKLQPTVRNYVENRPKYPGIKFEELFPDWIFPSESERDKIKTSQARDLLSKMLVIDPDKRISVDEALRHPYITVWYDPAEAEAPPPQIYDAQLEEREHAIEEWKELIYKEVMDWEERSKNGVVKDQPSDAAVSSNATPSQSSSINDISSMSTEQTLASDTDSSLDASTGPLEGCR
The target in data set [2] is T2, MAP kinase p38 (Homo sapiens, UniProt O15264+Q15759+Q16539+P53778). The data set can be described thus: Inhibitory activity against Mitogen-activated protein kinase p38 (MAP kinase). Type of data set: protein assay.
Data set [3] deals with T3, RAF proto-oncogene serine/threonine-protein kinase (Homo sapiens, UniProt P04049). The data set can be described thus: Inhibitory activity against recombinant human RAF proto-oncogene serine/threonine-protein kinase.
T3 sequence (P04049 whole entry): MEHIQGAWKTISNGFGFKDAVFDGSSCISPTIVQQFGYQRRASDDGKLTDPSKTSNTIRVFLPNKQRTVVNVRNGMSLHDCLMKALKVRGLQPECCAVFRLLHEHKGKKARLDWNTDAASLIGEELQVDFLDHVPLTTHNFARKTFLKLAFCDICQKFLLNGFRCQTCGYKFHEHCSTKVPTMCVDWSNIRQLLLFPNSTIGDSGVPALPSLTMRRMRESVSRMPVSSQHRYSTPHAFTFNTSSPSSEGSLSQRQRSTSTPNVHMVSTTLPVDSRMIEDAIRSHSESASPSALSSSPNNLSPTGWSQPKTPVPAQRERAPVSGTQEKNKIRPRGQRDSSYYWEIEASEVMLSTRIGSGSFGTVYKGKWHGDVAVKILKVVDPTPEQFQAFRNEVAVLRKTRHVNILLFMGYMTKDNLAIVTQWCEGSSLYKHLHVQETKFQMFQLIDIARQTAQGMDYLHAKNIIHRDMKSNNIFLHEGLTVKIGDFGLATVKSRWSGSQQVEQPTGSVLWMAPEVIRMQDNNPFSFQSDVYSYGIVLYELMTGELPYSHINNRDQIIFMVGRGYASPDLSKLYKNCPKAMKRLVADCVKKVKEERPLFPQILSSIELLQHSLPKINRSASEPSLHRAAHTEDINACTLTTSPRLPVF
Data set [4] is described as follows: Bioavailability in rat. It counts as ADME, organism-based. Conditions: in vivo. In a few lines: (§1)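 Male Sprague-Dawley rats, n = 3, dosed iv at 2 mg/kg or orally at 10 mg/kg. Mean plasma concentrations were followed over time. Pharmacokinetic parameters were derived from these plasma profiles.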
Data set [5] concerns the target T3, RAF proto-oncogene serine/threonine-protein kinase. Put plainly: Inhibition of human c-Raf kinase.
Data set [6] has as its target cAMP-dependent protein kinase (PKA) (Homo sapiens, UniProt P22694+P17612+P22612). Put plainly: Inhibition of Protein kinase A. It counts as protein assay. The method in brief: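 PKA was run at room temperature with 10 µM [33P]ATP and 10 µM kemptide substrate, under the supplier's conditions. The reaction was stopped with 75 mM phosphoric acid. Product was captured on phosphocellulose filters, washed with phosphoric acid and counted by scintillation.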

The target in data set [7] is Dual specificity mitogen-activated protein kinase kinase; MEK1/2 (Homo sapiens, UniProt P36507+Q02750). Put plainly: Inhibition of MEK-1, Mitogen activated protein kinase kinase 1. Type of data set: protein assay.
A short description of data set [8]: (§2) Intravenous half life in rat was determined. It counts as ADME, organism-based. Conditions: in vivo. In a few lines:
as §1

Data set [9] in a line: (§3) Vd sss value in rat. It counts as ADME, organism-based. Conditions: in vivo, read-out: Vdss. In a few lines:
as §1

The target of data set [10] is T1, Mitogen-activated protein kinase 9. The data set can be described thus: Inhibition of c-Jun N-terminal kinase 2-alpha 2.
Target sequence in this assay (P45984 whole entry): as the sequence (P45984 whole entry) above
Data set [11] deals with Protein kinase C (PKC). The data set can be described thus: Inhibition of Protein kinase C. It counts as protein assay. The method in brief: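 PKC (isozyme mix) was run at room temperature with 10 µM [33P]ATP and 70 µg/mL myelin basic protein substrate, under the supplier's conditions. Stopped with EDTA/pyrophosphate, filter-captured and counted by scintillation.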
The nature of data set [12]: Oral maximum concentration in rat. Type of data set: ADME, organism-based. Details: route oral. Conditions: in vivo. The method in brief:
as §1

A short description of data set [13]: (§4) Clpl value in rat. Type of data set: ADME, organism-based. The note with it: plasma, read-out: Clpl. In a few lines:
as §1

Data set [14] deals with T2, MAP kinase p38. Put plainly: Inhibition of Mitogen-activated protein kinase p38. It counts as protein assay.
Data set [15] concerns the target T3, RAF proto-oncogene serine/threonine-protein kinase. The data set can be described thus: Inhibition human c-Raf kinase at 1000 nM.
For data set [16], the target named is T1, Mitogen-activated protein kinase 9. The data set can be described thus: Inhibition of c-Jun N-terminal kinase 2-alpha 1 at 40000 nM.
Target sequence in this assay (P45984 whole entry, looked up): as the sequence (P45984 whole entry) above
In data set [17] the target is T3, RAF proto-oncogene serine/threonine-protein kinase. Put plainly: Inhibition of human RAF kinase at 5000 nM.
The target of data set [18] is T2, MAP kinase p38. The data set can be described thus: Inhibition of LPS-induced release of Tumor necrosis factor-alpha (TNF-alpha) from human whole blood. Type of data set: functional, tissue-based.
The test system of data set [19] is Rattus norvegicus. Described as §2. Type of data set: ADME, organism-based. The note with it: in vivo. In a few lines: as §1
Data set [20] is filed under the species Rattus norvegicus. The data set is described as §3. The note with it: in vivo. It counts as ADME, organism-based. The method in brief:
as §1

For data set [21], the species on record is Rattus norvegicus. The description is as §4. Type of data set: ADME, organism-based. The note with it: in vivo. The method in brief:
as §1

Data set [22] in a line: Intravenous half life in rat. Type of data set: ADME, organism-based. Conditions: in vivo. The method in brief: as §1

As usually defined, the IC50 is the concentration that gives 50% inhibition. `CNc1nccc(-c2[nH]c(-c3ccccc3)nc2-c2ccccc2)n1`: the figures for the IC50 in data set [1], in data set [2] and in data set [3] were 175 nM, 120 nM and 2100 nM, respectively.
On to `Clc1ccccc1-c1nc(-c2ccccc2)[nH]c1-c1ccncc1`, for which the concentration for half-maximal inhibition (IC50) was determined as 150 nM in [2] and 610 nM in data set [3].
On the same counts, the results for `COc1ccc(-c2nc(-c3ccccc3)[nH]c2-c2ccncc2)cc1` are 300 nM and 950 nM.
For `Clc1cccc(-c2nc(-c3ccccc3)[nH]c2-c2ccncc2)c1`, the IC50 was determined as 130 nM in data set [2] and 90 nM in data set [3].
For `CC(C)c1ccc(-c2[nH]c(-c3ccccc3)nc2-c2ccncc2)cc1`, the IC50 in [2] was 2100 nM; in data set [3], greater than 10000 nM.
For orientation: bioavailability means the share of a dose that reaches the circulation, judged against a reference dose that is usually intravenous. As usually defined, the half-life is the time in which the quantity being followed falls by half. What is called Cmax is the maximum level reached in the sampled fluid or tissue. For `C[C@H](Nc1cc(-c2c(-c3cccc(C(F)(F)F)c3)nc(C3CCNCC3)n2C)ccn1)c1ccccc1`, the IC50 in data set [1] was 1170 nM; in [5] it was 810 nM; in [6], greater than 1500 nM; in data set [7], greater than 10000 nM; in [10], 2200 nM; in data set [11], greater than 1500 nM. The bioavailability in [4] worked out at 85%. In data set [8], this compound showed a half-life of 2.85 h. Also, in data set [9], the Vd was 12.3 L/kg. The highest level in [12] (Cmax) was 390 nM. Moreover, the clearance in data set [13] came to 63 mL/min/kg.
Take `Clc1ccc(-c2nc(-c3ccccc3)[nH]c2-c2ccncc2)cc1`: the IC50 in [2] is 48 nM; in [3] it was 56 nM.
With `Fc1ccc(-c2[nH]c(C3CCCCC3)nc2-c2ccncc2)cc1`, the IC50 was determined as 29 nM in data set [1], 70 nM in data set [2] and 135 nM in data set [3].
Take `c1ccc(-c2nc(-c3ccncc3)c(-c3ccc(C4CCCCC4)cc3)[nH]2)cc1`: the IC50 in data set [2] is greater than 10000 nM; in data set [3], 570 nM.
As to `Oc1cccc(-c2nc(-c3ccccc3)[nH]c2-c2ccncc2)c1`, the IC50 in data set [2] was 140 nM; in data set [3], 23 nM.
The term inhibition denotes the change of the read-out against control, counted positive when it falls. The low end stands for a weak effect, the high end for a strong effect. For the compound `COc1ccc(CNc2nccc(-c3[nH]c(C4CCNCC4)nc3-c3cccc(C(F)(F)F)c3)n2)cc1`, the 50% inhibitory concentration (IC50) was determined as 735 nM in [1] and 7.6 nM in [14]. This compound also displayed an inhibition in [15] of 66%.
Consider `Nc1nccc(-c2[nH]c(C3CCNCC3)nc2-c2cccc(C(F)(F)F)c2)n1`, for which the IC50 stood at 3300 nM in [1] and 7 nM in data set [14]. Besides, the bioavailability in data set [4] turned out to be 0%. The compound also registered a half-life in data set [8] of 0.132 h. For the same compound, the Vd in data set [9] stood at 1.23 L/kg. For the same compound, in data set [15], the inhibition stood at 36%. The clearance in data set [13] amounted to 167 mL/min/kg.
For `Fc1ccc(-c2[nH]c(C3CCNCC3)nc2-c2ccncc2)cc1`, the IC50 in [1] is 210 nM; in [2] it was 9 nM; in data set [3], 80 nM.
As for `C[C@H](Nc1nccc(-c2nc(C3CCNCC3)n(C)c2-c2cccc(C(F)(F)F)c2)n1)c1ccccc1`, the inhibition in data set [16] came out at 37%; in data set [17], 26%.
As usually defined, the Vdss is a proportionality between amount in the body and measured concentration, not a real space. Read a low Vdss as little distribution into tissue. On to `C[C@H](Nc1nccc(-c2[nH]c(C3CCNCC3)nc2-c2cccc(C(F)(F)F)c2)n1)c1ccccc1`, for which the IC50 was found to be 1750 nM in data set [1], 3500 nM in data set [5], 6 nM in data set [18] and 0.75 nM in data set [14]. In data set [4], this compound returned a bioavailability of 0%. Also, in [19], the T1/2 amounted to 1 min. This compound registered a Vdss in [20] of 6.5 L/kg. Also, the Clpl in [21] was found to be 146 mL/min/kg.
On to `FC(F)(F)c1ccc(-c2[nH]c(-c3ccccc3)nc2-c2ccncc2)cc1`, for which the IC50 came out at 200 nM in data set [2] and 1400 nM in data set [3].
Consider `C[C@H](Nc1nccc(-c2c(-c3cccc(C(F)(F)F)c3)nc(C3CCNCC3)n2C)n1)c1ccccc1`, for which the bioavailability in data set [4] came out at 64%. Besides, the half-life in [22] was determined as 4.9 h. Moreover, the Vd in data set [9] amounted to 12.7 L/kg. Also, the peak level in data set [12] (Cmax) was 780 nM. Also, the clearance in data set [13] is 38.3 mL/min/kg.
As to `C[C@@H](Nc1nccc(-c2[nH]c(C3CCNCC3)nc2-c2cccc(C(F)(F)F)c2)n1)c1ccccc1`, the IC50 in data set [1] is 295 nM; in data set [18], 0.4 nM; in data set [2], 0.97 nM; in data set [3] it was 4500 nM.
Take `N#Cc1ccc(-c2[nH]c(-c3ccccc3)nc2-c2ccncc2)cc1`: the IC50 worked out at 970 nM in data set [2] and 86 nM in [3].
`Clc1cc(Cl)cc(-c2[nH]c(-c3ccccc3)nc2-c2ccncc2)c1`: the IC50 came out at 137 nM in data set [2] and 1600 nM in data set [3].
For the compound `Fc1ccc(-c2[nH]c(C3CCCNC3)nc2-c2ccncc2)cc1` (stereo unspecified), the figures for the IC50 in [1] and in [3] were 140 nM and 110 nM, respectively.
As to `c1ccc(-c2nc(-c3ccccc3)c(-c3ccncc3)[nH]2)cc1`, the IC50 in data set [1] is 130 nM; in data set [2] it was 180 nM; in data set [3], 380 nM.
Turning to `COC(=O)c1ccc(-c2[nH]c(-c3ccccc3)nc2-c2ccncc2)cc1`, the IC50 in [5] was 320 nM; in data set [14], greater than 10000 nM.
For the compound `COc1cccc(-c2[nH]c(-c3ccccc3)nc2-c2ccncc2)c1`, the IC50 in [2] was determined as 550 nM; in data set [3], 210 nM.
With `Fc1ccc(-c2nc[nH]c2-c2ccncc2)cc1`, the figures for the IC50 in data set [1], in data set [2] and in data set [3] were 195 nM, 170 nM and 1300 nM, respectively.
On to `Oc1ccc(-c2[nH]c(-c3ccccc3)nc2-c2ccncc2)cc1`, for which the IC50 amounted to 1400 nM in data set [2] and 390 nM in [3].
Consider `Nc1nccc(-c2[nH]c(-c3ccccc3)nc2-c2ccccc2)n1`, for which the IC50 was found to be 180 nM in data set [1], 57 nM in [2] and 750 nM in [3].
For `Clc1ccc(-c2[nH]c(-c3ccccc3)nc2-c2ccncc2)cc1Cl`, the IC50 came out at 28 nM in [2] and 20 nM in [3].
With `FC(F)(F)c1cccc(-c2nc(-c3ccccc3)[nH]c2-c2ccncc2)c1`, the IC50 in data set [1] is 910 nM; in [5], 2600 nM; in data set [14], 86 nM.
Take `c1ccc(-c2ccc(-c3[nH]c(-c4ccccc4)nc3-c3ccncc3)cc2)cc1`: the half-inhibitory concentration (IC50) was 1000 nM in [2] and 2500 nM in data set [3].
Turning to `c1ccc(-c2nc(-c3ccccc3)c(-c3ccncn3)[nH]2)cc1`, the figures for the IC50 in [1], in data set [2] and in data set [3] were 1420 nM, 700 nM and 5000 nM, respectively.
Take `Fc1cccc(-c2[nH]c(-c3ccccc3)nc2-c2ccncc2)c1`: the IC50 turned out to be 495 nM in data set [2] and 3000 nM in [3].
For `COc1ccc(CNc2nccc(-c3[nH]c(-c4ccccc4)nc3-c3ccccc3)n2)cc1`, the IC50 in [1] turned out to be 98 nM; in data set [2], 38 nM; in [3], 1000 nM.
